Reference: ChEMBL document CHEMBL4138248, “Discovery of naphtho[1,2-d]oxazole derivatives as potential anti-HCV agents through inducing heme oxygenase-1 expression” (Eur J Med Chem, 2018)
Activity calls are given as the source filed them. The rule behind the calls is not given here.

Key:
Hepatitis C virus [1] = assay: Antiviral activity against HCV infected in human Ava5 cells assessed as inhibition of viral RNA replication at 5 uM after 3 days by RT-qPCR method relative to control; assay type: functional, Hepacivirus hominis; details: Ava5, 72 h
Summary of the method: (§1)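 Ava5 replicon cells were exposed to 5 or 20 μM for 3 days, starting from 10 mM DMSO stocks diluted in medium. HCV RNA was quantified by RT-qPCR against gapdh and expressed as % inhibition relative to untreated control. Ribavirin was the reference drug. Mean ± SD of three independent experiments.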

Hepatitis C virus [2] = assay: Antiviral activity against HCV infected in human Ava5 cells assessed as inhibition of viral RNA replication at 20 uM after 3 days by RT-qPCR method relative to control; assay type: functional, Hepacivirus hominis; details: Ava5, 72 h; summary of the method: as §1
[3] = Selectivity index, ratio of CC50 for human Ava5 cells to IC50 for HCV; assay type: toxicity; details: read-out: Ratio CC50/IC50
Summary of the method: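 SI = CC50/IC50. CC50 comes from 72 h XTT in […] Ava5 cells. IC50 is the concentration giving 50% inhibition of HCV, measured by RT-qPCR after 3 days in Ava5 cells.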

Hepatitis C virus [4] = assay: Potency index, ratio of ribavirin IC50 to test compound IC50 for HCV; assay type: functional, Hepacivirus hominis
Hepatitis C virus [5] = assay: Antiviral activity against HCV infected in human Ava5 cells assessed as inhibition of NS5B protein synthesis after 3 days by Western blot method; assay type: functional, organism-based; details: Hepacivirus hominis
Summary of the method: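 Ava5 cells, seeded at 5×10^4 per well and grown overnight, were treated for 3 days. Lysates were made in RIPA buffer and 10 µg protein was run on 10% SDS-PAGE. Blots were probed with anti-NS5B, with GAPDH as loading control.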

Hepatitis C virus [6] = assay: Antiviral activity against HCV infected in human Ava5 cells assessed as inhibition of viral RNA replication after 3 days by RT-qPCR method; assay type: functional, organism-based, Hepacivirus hominis
Summary of the method: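 Ava5 cells (Huh-7 hepatoma cells carrying an HCV replicon, grown in DMEM/10% FBS with 1 mg·mL⁻¹ G418) were treated for 3 days with a range of concentrations. HCV RNA was measured by RT-qPCR and normalized to cellular gapdh mRNA. Values are mean ± SD of three independent experiments, each in triplicate.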

Hepatitis C virus [7] = assay: Antiviral activity against HCV JFH-1 infected in human Huh7.5 cells assessed as inhibition of viral RNA replication after 3 days by RT-qPCR method; assay type: functional, organism-based; details: Hepacivirus hominis
[8] = Induction of HO1 (unknown origin) promoter activity expressed in human Ava5 cells transfected with pHO-1-Luc after 3 days; assay type: cell-based
Summary of the method: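 Ava5 cells were transfected with 0.5 µg pHO-1-Luc, with pCMV-SEAP (0.1 µg) co-transfected for normalization. Cells were then treated at various concentrations for 3 days, and luciferase was read in lysates. Mean ± SD of three independent experiments.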

Homo sapiens [9] = organism: Homo sapiens; assay: Upregulation of HO-1 protein expression in human Ava5 cells after 3 days by Western blot method; assay type: functional, cell-based
Summary of the method: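 Ava5 cells were treated for 3 days at the indicated concentrations. Lysates (10 µg protein, 10% SDS-PAGE, PVDF) were probed with anti-HO-1 and anti-GAPDH.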

Hepatitis C virus [10] = assay: Antiviral activity against HCV infected in human Ava5 cells assessed as inhibition of viral RNA replication at 1 uM after 3 days in presence of HO-1 inhibitor SnPP by RT-qPCR method; assay type: functional, organism-based; details: Hepacivirus hominis
Summary of the method: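 Ava5 cells were co-incubated for 3 days with test compound at 1 μM plus the HO-1 inhibitor SnPP (tin protoporphyrin IX) at 0–5 μM. Lysates went to western blot for NS5B and GAPDH. RNA went to RT-qPCR normalized to gapdh mRNA. Mean ± SD of three independent experiments.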

Homo sapiens [11] = organism: Homo sapiens; assay: Effect on Nrf2 protein expression in human Ava5 cells at 0.5 to 1 uM after 3 days by Western blot method; assay type: functional, cell-based
Summary of the method: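 Ava5 cells were treated for 3 days at the indicated concentrations. Whole-cell lysates were immunoblotted with anti-Nrf2, anti-Keap-1, anti-bach1 and anti-GAPDH.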

[12] = target: T1, Heme oxygenase 1 (Homo sapiens) (UniProt P09601); assay: Induction of HO-1-mediated reduction on HCV NS3/4A protease activity in human Huh-7 cells transfected with pEG(DE4AB)SEAP/pNS3/4A after 3 days; assay type: cell-based
T1 sequence (whole entry): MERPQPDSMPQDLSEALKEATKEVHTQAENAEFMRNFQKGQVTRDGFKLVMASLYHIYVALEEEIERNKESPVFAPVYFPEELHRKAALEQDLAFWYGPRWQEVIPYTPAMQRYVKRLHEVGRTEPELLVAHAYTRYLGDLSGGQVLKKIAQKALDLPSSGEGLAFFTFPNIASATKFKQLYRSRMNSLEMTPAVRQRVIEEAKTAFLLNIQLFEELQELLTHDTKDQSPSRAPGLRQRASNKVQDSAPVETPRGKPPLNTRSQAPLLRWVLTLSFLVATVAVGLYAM
Summary of the method: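 Huh-7 cells were co-transfected with the pEG(DE4AB)SEAP reporter and the NS3/4A expression plasmid pNS3/4A, then treated for 3 days. Secreted SEAP activity reports protease activity and is expressed as fold of untreated control (set to 1). Mean ± SD, n=3.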

[13] = target: T1, Heme oxygenase 1 (Homo sapiens); assay: Induction of HO-1-mediated IFN-alpha-5 mRNA expression in human Ava5 cells after 3 days by RT-qPCR method; assay type: cell-based
Summary of the method: (§2)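 Ava5 cells were treated for 3 days at the indicated concentrations. Target mRNAs were measured by RT-qPCR with specific primers and normalized to endogenous gapdh. Results are relative to DMSO-treated cells.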

[14] = target: T1, Heme oxygenase 1 (Homo sapiens); assay: Induction of HO-1-mediated IFN-alpha-17 mRNA expression in human Ava5 cells after 3 days by RT-qPCR method; assay type: cell-based; summary of the method: as §2
[15] = target: T1, Heme oxygenase 1 (Homo sapiens); assay: Induction of HO-1-mediated OAS1 mRNA expression in human Ava5 cells after 3 days by RT-qPCR method; assay type: cell-based; summary of the method: as §2
[16] = target: T1, Heme oxygenase 1 (Homo sapiens); assay: Induction of HO-1-mediated OAS3 mRNA expression in human Ava5 cells after 3 days by RT-qPCR method; assay type: cell-based; summary of the method: as §2
[17] = target: T1, Heme oxygenase 1 (Homo sapiens); assay: Induction of HO-1-mediated PKR mRNA expression in human Ava5 cells after 3 days by RT-qPCR method; assay type: cell-based; summary of the method: as §2

Structure (SMILES): COc1ccc(Nc2cc3oc(-c4ccco4)nc3c3ccccc23)cc1
- inhibition at 5 µM (Hepatitis C virus [1]): 92.1%
- inhibition at 20 µM (Hepatitis C virus [2]): 94.6%
- selectivity ratio [3]: 229
- Ratio IC50 (Hepatitis C virus [4]): 21
- inhibition (Hepatitis C virus [5]): Dose-dependent effect
- IC50 (Hepatitis C virus [6]; Ava5, 72 h): 820 nM
- inhibition (Hepatitis C virus [6]; Hepacivirus hominis): Dose-dependent effect
- inhibition (Hepatitis C virus [7]): Dose-dependent effect
- Activity [8]: Dose-dependent effect
- Activity (Homo sapiens [9]): Dose-dependent effect
- inhibition (Hepatitis C virus [10]): inactive
- Activity (Homo sapiens [11]): inactive
- Activity [12]: Dose-dependent effect
- Activity [13]: Dose-dependent effect
- Activity [14]: Dose-dependent effect
- Activity [15]: Dose-dependent effect
- Activity [16]: Dose-dependent effect
- Activity [17]: Dose-dependent effect
